Data taken from ChEMBL document CHEMBL1146599, “Substituted pyrrol-1-ylacetic acids that combine aldose reductase enzyme inhibitory activity and ability to prevent the nonenzymatic irreversible modification of proteins from monosaccharides” (J Med Chem, 2003).
“And” between values parts separate entries of the source, which are not always exact repeats. Identical values can stand only once.

Assays:
[1] = target: Aldo-keto reductase family 1 member B1 (Rattus norvegicus) (UniProt P07943); experiment: In vitro inhibitory activity against aldose reductase of rat lens at 10E-6 M concentration
Outline: (§1)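 Aldose reductase was prepared from lenses quickly removed from euthanized Fischer-344 rats of both sexes. Compounds were dissolved in 0.2 M NaHCO3. Activity was followed spectrophotometrically as NADPH oxidation. Runs were done in triplicate, and values are means with standard error from three determinations.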

[2] = target: Aldo-keto reductase family 1 member B1 (Rattus norvegicus) (UniProt P07943); experiment: In vitro inhibitory activity against aldose reductase of rat lens at 10E-7 M concentration; outline: as §1
Albumin [3] = target: T1, Albumin (Bos taurus, UniProt P02769); experiment: Formation of DNPH-reactive carbonyl groups in bovine serum albumin exposed to fructose (2.5 mM); not detectable.; assay type: functional; details: cattle
Outline: (§2)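 Bovine serum albumin (fraction V, essentially fatty acid free) was incubated with fructose for 28 days. Compounds were added as potassium salts dissolved in water. Data are means ± SD with the number of samples given. Significance versus control was assessed by Student's t test.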

Albumin [4] = target: T1, Albumin; experiment: Formation of DNPH-reactive carbonyl groups in bovine serum albumin exposed to fructose; not detectable.; assay type: functional; details: cattle; outline: as §2
Albumin [5] = target: T1, Albumin; experiment: Formation of DNPH-reactive carbonyl groups in bovine serum albumin exposed to fructose (1 mM); p<0.001; assay type: functional; details: cattle; outline: as §2
Albumin [6] = target: T1, Albumin; experiment: Glycation-induced fluorescence changes of bovine serum albumin when exposed to fructose (2.5 mM); p<0.001; assay type: functional; details: cattle; outline: as §2
Albumin [7] = target: T1, Albumin; experiment: Glycation-induced fluorescence changes of bovine serum albumin when exposed to fructose (5 mM); p<0.001; assay type: functional; details: cattle; outline: as §2
Albumin [8] = target: T1, Albumin; experiment: Glycation-induced fluorescence changes of bovine serum albumin when exposed to fructose (1 mM); p<0.001; assay type: functional; details: cattle; outline: as §2
Albumin [9] = target: T1, Albumin; experiment: In vitro ability to inhibit the irreversible modification of the model protein albumin in the presence of fructose as glycating agent (1 mM); outline: as §2
Albumin [10] = target: T1, Albumin; experiment: In vitro ability to inhibit the irreversible modification of the model protein albumin in the presence of fructose as glycating agent (5 mM); outline: as §2
[11] = target: Aldo-keto reductase family 1 member B1 (Homo sapiens, UniProt P15121); experiment: (§3) Inhibitory activity against aldose reductase enzyme
Albumin [12] = target: T1, Albumin; experiment: Formation of DNPH-reactive carbonyl groups in bovine serum albumin exposed to fructose (5 mM); not detectable; assay type: functional; details: cattle; outline: as §2
Albumin [13] = target: T1, Albumin; experiment: Formation of DNPH-reactive carbonyl groups in bovine serum albumin exposed to fructose (1 mM); not detectable; assay type: functional; details: cattle; outline: as §2
Albumin [14] = target: T1, Albumin; experiment: In vitro ability to inhibit the irreversible modification of the model protein albumin in the presence of fructose as glycating agent (2.5 mM); outline: as §2
[15] = target: Aldo-keto reductase family 1 member B1 (Rattus norvegicus) (UniProt P07943); experiment: In vitro inhibitory activity against aldose reductase of rat lens at 10E-8 M concentration; outline: as §1
Albumin [16] = target: T1, Albumin; experiment: Formation of DNPH-reactive carbonyl groups in bovine serum albumin exposed to fructose; p<0.001; assay type: functional; details: cattle; outline: as §2
[17] = target: Aldo-keto reductase family 1 member B1 (Rattus norvegicus) (UniProt P07943); experiment: In vitro inhibitory activity against aldose reductase of rat lens at 10E-5 M concentration; outline: as §1
[18] = target: Aldo-keto reductase family 1 member B1 (Rattus norvegicus, UniProt P07943); experiment: as §3; outline: as §1
[19] = target: Aldo-keto reductase family 1 member B1 (Rattus norvegicus) (UniProt P07943); experiment: In vitro inhibitory activity against aldose reductase of rat lens at 10E-9 M concentration; outline: as §1
Albumin [20] = target: T1, Albumin; experiment: Formation of DNPH-reactive carbonyl groups in bovine serum albumin exposed to fructose (1 mM); p<0.01; assay type: functional; details: cattle; outline: as §2
Albumin [21] = target: T1, Albumin; experiment: Formation of DNPH-reactive carbonyl groups in bovine serum albumin exposed to fructose (5 mM); not detectable.; assay type: functional; details: cattle, 5000 µM; outline: as §2
Albumin [22] = target: T1, Albumin; experiment: Glycation-induced fluorescence changes of bovine serum albumin when exposed to fructose (1 mM); p<0.01; assay type: functional; details: cattle; outline: as §2
Albumin [23] = target: T1, Albumin; experiment: Formation of DNPH-reactive carbonyl groups in bovine serum albumin exposed to fructose (2.5 mM); p<0.001; assay type: functional; details: cattle; outline: as §2

T1 sequence (P02769 whole entry): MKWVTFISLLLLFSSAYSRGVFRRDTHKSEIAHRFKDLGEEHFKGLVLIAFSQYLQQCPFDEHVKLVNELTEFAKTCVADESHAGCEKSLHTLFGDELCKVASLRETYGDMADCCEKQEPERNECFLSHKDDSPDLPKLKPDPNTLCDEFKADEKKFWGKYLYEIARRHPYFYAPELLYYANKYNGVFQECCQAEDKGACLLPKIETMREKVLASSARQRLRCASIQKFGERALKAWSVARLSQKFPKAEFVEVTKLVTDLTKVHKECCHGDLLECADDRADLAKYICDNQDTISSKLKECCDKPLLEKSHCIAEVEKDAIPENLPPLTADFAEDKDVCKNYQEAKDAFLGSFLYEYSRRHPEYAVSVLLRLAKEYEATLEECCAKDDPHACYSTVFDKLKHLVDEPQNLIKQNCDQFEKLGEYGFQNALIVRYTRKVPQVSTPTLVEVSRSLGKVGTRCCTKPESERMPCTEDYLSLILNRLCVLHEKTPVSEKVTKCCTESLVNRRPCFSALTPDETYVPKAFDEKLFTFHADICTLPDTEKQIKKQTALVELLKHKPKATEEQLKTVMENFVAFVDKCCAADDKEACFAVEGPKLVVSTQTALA

## Cn1cc(C(=O)c2ccn(CC(=O)O)c2)c2ccccc21
[1]
  inhibition: 38%

## COc1ccc(C(=O)c2ccn(CC(=O)O)c2)cc1
[1]
  inhibition: 72%
[2]
  inhibition: 26%

## O=C(O)Cn1ccc(C(=O)c2ccn(-c3ccccc3)c2)c1
[1]
  inhibition: 67%
Albumin [3]
  Carbonyl group: not detectable
Albumin [4]
  Carbonyl group: not detectable
Albumin [5]
  Carbonyl group: 1.55 nM/mg
[2]
  inhibition: 39%
Albumin [6]
  Relative florescence: 21
Albumin [7]
  Relative florescence: 16.4
Albumin [8]
  Relative florescence: 21
Albumin [9]
  Inhibition: 24% and 69%
Albumin [10]
  Inhibition: 41% and 100%

## O=C(O)Cn1ccc(C(=O)c2cccc(Cl)c2)c1
[1]
  inhibition: 44%

## O=C(O)Cn1ccc(C(=O)c2ccc(O)cc2)c1
[1]
  inhibition: 45%

## O=C(O)Cn1ccc(C(=O)Cc2ccccc2)c1
[1]
  inhibition: 29%

## NC(=O)[C@@H]1C[C@]2(NC(=O)NC2=O)c2cc(F)ccc2O1
[11]
  IC50: 35 nM

## O=C(O)Cn1ccc(C(=O)c2ccc([N+](=O)[O-])cc2)c1
[1]
  inhibition: 18%

## O=C(O)Cn1ccc(C(=O)c2ccc(-n3cccc3)cc2)c1
[1]
  inhibition: 80%
Albumin [12]
  Carbonyl group: not detectable
Albumin [3]
  Carbonyl group: not detectable
[2]
  inhibition: 39%
Albumin [6]
  Relative florescence: 9.8
Albumin [7]
  Relative florescence: 4.7
Albumin [13]
  Carbonyl group: not detectable
Albumin [8]
  Relative florescence: 17.4
Albumin [14]
  Inhibition: 65% and 100%
Albumin [9]
  Inhibition: 37% and 100%
Albumin [10]
  Inhibition: 100%

## O=C(O)Cn1ccc(C(=O)c2ccc3ccccc3c2)c1
[1]
  inhibition: 79%
[2]
  inhibition: 72%
[15]
  inhibition: 49%

## Cc1c(C)c2c(c(C)c1O)CCC(C)(C(=O)O)O2 (stereo unspecified) [TROLOX]
Albumin [16]
  Carbonyl group: 3.44 nM/mg
[17]
  inhibition: 12%
Albumin [8]
  Relative florescence: 12.8
Albumin [9]
  Inhibition: 54% and 32%

## O=C(O)Cn1ccc(C(=O)c2ccc(-c3ccccc3)cc2)c1
[1]
  inhibition: 76%
[2]
  inhibition: 37%

## O=C(O)Cn1cc(C(=O)c2ccccc2)c2ccccc21
[1]
  inhibition: 38%

## CC(C)(C)c1ccc(C(=O)c2ccn(CC(=O)O)c2)cc1
[1]
  inhibition: 41%

## O=C(O)Cn1ccc(C(=O)c2ccc3c(c2)CCO3)c1
[1]
  inhibition: 42%

## COc1ccc(C(=O)c2cc(C(=O)c3ccc(OC)cc3)n(CC(=O)O)c2)cc1
[18]
  IC50: 2.36 nM
[1]
  inhibition: 96%
Albumin [12]
  Carbonyl group: not detectable
[19]
  inhibition: 41%
Albumin [3]
  Carbonyl group: not detectable
Albumin [5]
  Carbonyl group: 2.52 nM/mg
[2]
  inhibition: 94%
Albumin [6]
  Relative florescence: 11.8
Albumin [7]
  Relative florescence: 3.3
Albumin [8]
  Relative florescence: 17.3
Albumin [14]
  Inhibition: 57% and 100%
Albumin [9]
  Inhibition: 50%
  inhibition at 1000 µM: 38%
[15]
  inhibition: 59%
Albumin [10]
  Inhibition: 100%

## O=C(O)Cn1ccc(C(=O)c2cccc3ccccc23)c1
[1]
  inhibition: 58%
[2]
  inhibition: 59%

## O=C(O)Cn1ccc(Cc2ccccc2)c1
[1]
  inhibition: 9%

## O=C(O)Cn1ccc(C(=O)c2ccc(Cl)cc2)c1
[1]
  inhibition: 41%

## O=C(O)Cn1ccc(C(=O)c2ccccc2)c1
[1]
  inhibition: 27%

## O=C(O)Cn1ccc(C(=O)c2ccc(C(F)(F)F)cc2)c1
[1]
  inhibition: 47%

## O=C(O)Cn1ccc(C(=O)c2ccc3occc3c2)c1
[1]
  inhibition: 40%

## O=C(O)Cn1cccc1C(=O)c1ccccc1
[17]
  inhibition: 36%

## Cc1ccc(C(=O)c2ccn(CC(=O)O)c2)cc1
[1]
  inhibition: 46%

## COc1ccc(C(=O)c2cc(C(=O)c3ccccc3)n(CC(=O)O)c2)cc1
Albumin [20]
  Carbonyl group: 4.38 nM/mg
[1]
  inhibition: 93%
Albumin [21]
  Carbonyl group: not detectable
Albumin [22]
  Relative florescence: 23.1
[2]
  inhibition: 51%
Albumin [6]
  Relative florescence: 11.5
Albumin [7]
  Relative florescence: 6.9
Albumin [23]
  Carbonyl group: 1.7 nM/mg
Albumin [14]
  Inhibition: 41% and 66%
Albumin [9]
  Inhibition: 20%
  inhibition at 1000 µM: 17%
[15]
  inhibition: 13%
Albumin [10]
  Inhibition: 75% and 100%

## O=C(O)Cn1cc(C(=O)c2ccccc2)cc1C(=O)c1ccccc1
[1]
  inhibition: 82%
[2]
  inhibition: 62%
[15]
  inhibition: 27%
